Columns and labels:
[1] = target: T1, Macrophage migration inhibitory factor (Homo sapiens, UniProt P14174); assay: Inhibition of human MIF tautomerase activity in presence of Triton X-100 as detergent
T1 sequence (P14174 whole entry): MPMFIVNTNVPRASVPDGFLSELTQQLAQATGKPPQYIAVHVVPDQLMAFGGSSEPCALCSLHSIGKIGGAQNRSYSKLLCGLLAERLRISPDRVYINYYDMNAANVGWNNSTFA
How it was run: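 Counter-screen for aggregation-based inhibition, with 0.1% v/v Triton X-100 in both buffer and enzyme stock. Wild-type human MIF (500 nM) preincubated with compound for 2 h at room temperature in 50 mM potassium phosphate, 0.5 mM EDTA, pH 6. 533 μM D-dopachrome methyl ester added; 475 nm end-point read at 2 min. IC50 by nonlinear regression.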

[2] = target: T1, Macrophage migration inhibitory factor; assay: Inhibition of human MIF tautomerase activity
How it was run: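 Wild-type human MIF (500 nM final) preincubated with compound for 2 h at room temperature over 24 nM–50 μM or 98–200 μM. Buffer: 50 mM potassium phosphate, 0.5 mM EDTA, pH 6, no detergent. Reaction started with 533 μM freshly made D-dopachrome methyl ester; end-point absorbance at 475 nm after 2 min. Triplicate runs; IC50 by nonlinear regression.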

[3] = target: T2, Macrophage migration inhibitory factor (Homo sapiens) (UniProt P14174); assay: Inhibition of human MIF tautomerase activity at 200 uM
T2 sequence (whole entry): T1 sequence (P14174 whole entry)
How it was run: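 Wild-type human MIF (500 nM) preincubated with compound at 200 μM for 2 h at room temperature in 50 mM potassium phosphate, 0.5 mM EDTA, pH 6. Reaction started with 533 μM fresh D-dopachrome methyl ester. Percent inhibition taken from absorbance at 475 nm 2 min after substrate addition.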

| SMILES | IC50 [1] | IC50 [2] | inhibition [3] |
| --- | --- | --- | --- |
| O=C(Oc1ccc(-c2ccccc2)nn1)c1cccs1 | 0.05 µM | 0.05 µM | – |
| O=[N+]([O-])c1ccc(NCc2ccco2)c2nonc12 | – | 60.4 µM | – |
| O=C(c1ccccc1)c1cc2ccc(O)cc2oc1=O | – | 64.2 µM | – |
| CCOC(=O)/C(C#N)=C/c1ccc(O)cc1O | 110 µM | 62.1 µM | – |
| c1ccc(NCn2nnc3ccccc32)nc1 | – | – | 69% |
| CCCCOC(=O)Sc1nc2ccccc2o1 | 0.15 µM | 0.08 µM | – |
| S=C(Nc1ccccn1)Nc1ccccc1Cl | 1.01 µM | 1.04 µM | – |
| O=Nc1c(-c2ccccc2)cc2ccccn12 | – | 121 µM | – |
| S=C(Nc1ccccc1)Nc1nncs1 | 0.42 µM | 0.3 µM | – |
| COC(=O)CSc1nnc(-c2cccs2)n1C | 28.4 µM | 18.6 µM | – |
| O=C(NOC(=O)c1ccccc1Br)c1ccc(Cl)cc1 | 4.2 µM | 2.8 µM | – |
| Cc1ccc(C(=O)/C=C/Nc2ccc(F)cc2F)o1 | – | 57.5 µM | – |
| O=[N+]([O-])c1cc(S(=O)(=O)C(F)(F)F)ccc1Sc1nnc(S)s1 | – | 9.5 µM | – |
| COc1ccccc1C(=O)n1nnc2ccccc21 | 12.2 µM | 6.9 µM | – |
| CC(=O)c1cc2ccc(O)cc2oc1=O | 103 µM | 45.2 µM | – |

Reference: ChEMBL document CHEMBL1250419, “An integrative in silico methodology for the identification of modulators of macrophage migration inhibitory factor (MIF) tautomerase activity” (Bioorg Med Chem, 2010)
